The text below walks through data of ChEMBL document CHEMBL1255432, “Fast standardized therapeutic-efficacy assay for drug discovery against tuberculosis” (2010).

The subject of assay [1] is Mycobacterium tuberculosis. In words: Antimycobacterial activity against Mycobacterium tuberculosis H37Rv infected in B6 mouse assessed as 2 log reduction in bacterial burden in lungs orally treated in water-1% methylcellulose upto 8 days. Format: functional. The note with it: Lung, po, 192 h. The method in brief: (§1)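 Female B6 mice, 8–10 weeks old, infected intratracheally under 3% isoflurane with 10^5 CFU H37Rv in 50 μl PBS. Oral dosing once daily from day 1 to day 8 at a range of doses; lungs harvested day 9, homogenized and plated; colonies counted after 14 days. ED99 (2-log CFU/lung reduction versus untreated controls) fitted from individual log10 CFU/lung to a logistic equation; 5 mice/group; 95% CI.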

The test system of assay [2] is Mycobacterium tuberculosis. Description: Antimycobacterial activity against Mycobacterium tuberculosis H37Rv infected in B6 mouse assessed as assessed as lowest concentration to reduce bacterial burden in lungs to level of reduction achieved with higher doses orally treated in water-1% methylcellulose upto 8 days. It counts as functional, Lung. The method in brief: (§2)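 B6 female mice given intratracheal H37Rv, 105 CFU/mouse in PBS, then oral once-daily treatment on days 1–8 across several doses. On day 9, lung homogenates were plated and CFU counted after 14 days. EDmax taken empirically as the lowest dose giving a lung CFU reduction statistically indistinguishable from higher doses; 5 mice/group.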

The test system of assay [3] is Mycobacterium tuberculosis. In words: Antimycobacterial activity against Mycobacterium tuberculosis H37Rv infected in B6 mouse assessed as 2 log reduction in bacterial burden in lungs orally treated in water upto 8 days. Conditions: Lung, po, 192 h. Format: functional. The method in brief:
as §1

The test system of assay [4] is Mycobacterium tuberculosis. Description: Antimycobacterial activity against Mycobacterium tuberculosis H37Rv infected in B6 mouse assessed as lowest concentration to reduce bacterial burden in lungs to level of reduction achieved with higher doses orally treated in water upto 8 days. Format: functional, Lung. The method in brief: as §2
Assay [5] has as its system Mycobacterium tuberculosis. Description: Antimycobacterial activity against Mycobacterium tuberculosis H37Rv infected in B6 mouse assessed as 2 log reduction in bacterial burden in lungs orally treated in water-20% captisol upto 8 days. It counts as functional. Conditions: Lung, po, 192 h. In a few lines:
as §1

Assay [6] relates to Mycobacterium tuberculosis. Description: Antimycobacterial activity against Mycobacterium tuberculosis H37Rv infected in B6 mouse assessed as assessed as lowest concentration to reduce bacterial burden in lungs to level of reduction achieved with higher doses orally treated in water-20% captisol upto 8 days. It counts as functional, Lung. In a few lines:
as §2

For assay [7], the system named is Mycobacterium tuberculosis. Description: Antimycobacterial activity against Mycobacterium tuberculosis H37Rv infected in B6 mouse assessed as 2 log reduction in bacterial burden in lungs orally treated in water-20% encapsine upto 8 days. It counts as functional. The note with it: Lung, po, 192 h. The method in brief:
as §1

Assay [8] deals with Mycobacterium tuberculosis. Description: Antimycobacterial activity against Mycobacterium tuberculosis H37Rv infected in B6 mouse assessed as assessed as lowest concentration to reduce bacterial burden in lungs to level of reduction achieved with higher doses orally treated in water-20% encapsine upto 8 days. Format: functional, Lung. In a few lines: as §2

For the molecule `CC[C@@H](CO)NCCN[C@@H](CC)CO` [ETHAMBUTOL], the ED99 in assay [1] was determined as 21.6 mg/kg. Moreover, the Emax in assay [2] is 300 mg/kg.
For `NNC(=O)c1ccncc1` [ISONIAZID], the ED99 in assay [3] is 0.95 mg/kg. Moreover, the Emax in assay [4] was 25 mg/kg.
Turning to `CC(=O)NC[C@H]1CN(c2ccc(N3CCOCC3)c(F)c2)C(=O)O1` [LINEZOLID], the ED99 in assay [1] amounted to 28 mg/kg. Also, the Emax result in assay [2] is reported as “>=300 mg kg-1”.
On to `COc1c(N2C[C@@H]3CCCN[C@@H]3C2)c(F)cc2c(=O)c(C(=O)O)cn(C3CC3)c12` [MOXIFLOXACIN], for which, in assay [5], the ED99 was 27.7 mg/kg. Moreover, the Emax in assay [6] stood at 100 mg/kg.
Consider `NC(=O)c1cnccn1` [PYRAZINAMIDE], for which the ED99 in assay [1] was 362 mg/kg. Moreover, the Emax result in assay [2] is “>=1000 mg kg-1”.
For the molecule `CO[C@H]1/C=C/O[C@@]2(C)Oc3c(C)c(O)c4c(O)c(c(/C=N/N5CCN(C)CC5)c(O)c4c3C2=O)NC(=O)/C(C)=C\C=C\[C@H](C)[C@H](O)[C@@H](C)[C@@H](O)[C@@H](C)[C@H](OC(C)=O)[C@@H]1C` [RIFAMPIN], the ED99 in assay [7] is 9.8 mg/kg. Moreover, the Emax in assay [8] was found to be 30 mg/kg.
